Test [1] concerns aldehyde dehydrogenase (Saccharomyces cerevisiae). Nature of the test: In vitro inhibition of yeast aldehyde dehydrogenase. Details: concentration or dose not given beside the values. The note with it: concentration not given here.
The test system is the same in test [2]. Nature of the test: In vitro inhibition of yeast aldehyde dehydrogenase is evaluated by the formation of NADH.
Test [3] has as its system Saccharomyces cerevisiae. Kind of test: In vitro inhibition of yeast aldehyde dehydrogenase at 100 uM concentration of compound. In a few lines:
(§1)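 Commercial yeast AlDH (0.074 IU) was preincubated 10 min at 0 °C with test agent added in acetone, in 100 mM potassium phosphate pH 7.4 containing 1.0 mM NAD+. Concentration is the final level in this primary mix. A 20-µL aliquot went into 0.5 mM NAD+, 1.0 mM EDTA, 30% glycerol, 80 mM potassium phosphate pH 8.0; reaction started with benzaldehyde (0.6 µmol); NADH read at 340 nm.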

Test [4] has as its system Saccharomyces cerevisiae. Kind of test: In vitro inhibition of yeast […] is evaluated by the formation of NADH at 100 uM concentration of compound. In a few lines:
as §1

Test [5] relates to Saccharomyces cerevisiae. Nature of the test: Inhibition of yeast […] is evaluated by formation by NADH in vitro at 10 uM concentration of compound. In a few lines:
as §1

Test [6] has as its system Saccharomyces cerevisiae. Kind of test: In vitro inhibition of yeast […] at 1 uM concentration of compound.
Test [7] deals with Saccharomyces cerevisiae. Kind of test: In vitro inhibition of yeast […] at 100 uM concentration of compound.
The subject of test [8] is Saccharomyces cerevisiae. Kind of test: Inhibition of yeast aldehyde dehydrogenase is evaluated by formation by NADH in vitro at 10 uM concentration of compound. Summed up: as §1
Test [9] concerns the target T1, Aldehyde dehydrogenase, mitochondrial (Rattus norvegicus) (UniProt P11884).
T1 sequence (whole entry): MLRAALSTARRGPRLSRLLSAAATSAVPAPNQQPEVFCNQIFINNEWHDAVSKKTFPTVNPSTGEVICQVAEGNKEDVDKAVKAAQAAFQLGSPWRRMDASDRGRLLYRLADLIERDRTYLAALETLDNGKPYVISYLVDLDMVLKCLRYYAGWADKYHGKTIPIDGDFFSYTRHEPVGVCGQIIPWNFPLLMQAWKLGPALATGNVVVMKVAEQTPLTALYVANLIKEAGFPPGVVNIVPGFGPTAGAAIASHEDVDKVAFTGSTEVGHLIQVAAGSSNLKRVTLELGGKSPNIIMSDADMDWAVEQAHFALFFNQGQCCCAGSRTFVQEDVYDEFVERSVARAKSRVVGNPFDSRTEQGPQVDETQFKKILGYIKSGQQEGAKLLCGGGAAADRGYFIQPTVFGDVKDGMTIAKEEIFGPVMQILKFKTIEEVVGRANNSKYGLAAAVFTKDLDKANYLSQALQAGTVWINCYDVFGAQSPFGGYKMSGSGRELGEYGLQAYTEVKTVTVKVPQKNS
Kind of test: Inhibition of class II aldehyde dehydrogenase in vitro in intact rat liver mitochondria assayed by nmol of acetaldehyde oxidized/min.mg of protein. Summed up:
(§2)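 Mitochondria from overnight-fasted male rats (200–250 g). Preincubated 5 min at 37 °C, then acetaldehyde (200 nmol) added for 5 min. Quenched with cold HClO4; acetaldehyde loss read by head-space GC; Lowry protein.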

The target of test [10] is T1, Aldehyde dehydrogenase, mitochondrial (Rattus norvegicus). Nature of the test: Inhibition of class II aldehyde dehydrogenase in vitro in osmotically disrupted rat liver mitochondria assayed by nmol of acetaldehyde oxidized/min.mg of protein. Summed up:
(§3)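 Liver mitochondria from overnight-fasted male rats (200–250 g), osmotically disrupted by leaving sucrose out of the medium. Preincubated 5 min at 37 °C, then acetaldehyde (200 nmol) added for 5 min. HClO4 quench; head-space GC; Lowry protein.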

For test [11] the target is unchanged. Kind of test: Percent inhibition of class II aldehyde dehydrogenase in vitro in intact rat liver mitochondria. Conditions: concentration not given here. Summed up: as §2
Test [12] has the same target. Nature of the test: Percent inhibition of class II aldehyde dehydrogenase in vitro in osmotically disrupted rat liver mitochondria. Conditions: concentration not given here. Summed up:
as §3

Here are results for 15 molecules from ChEMBL document CHEMBL1124498.

Several values for one entry are separate records, joined by “and”; a condition that tells them apart may be missing. Equal values may be shown once.

Turning to `CCCNC(=O)N(C(C)(C)C)S(=O)(=O)c1ccc(Cl)cc1`, the inhibition (in general, the drop in the measured response relative to a control, in per cent) in test [1] amounted to 100%. Further, the ALDH activity (NADH formation rate) in [2] turned out to be 0 nM/min.

Regarding `CCCCN=C=O`, the inhibition came to 100% in the test with Saccharomyces cerevisiae [3], 20.8% in the test on Saccharomyces cerevisiae [6] and 98.9% in the test with Saccharomyces cerevisiae [7]. For the same molecule, the AIDH activity with Saccharomyces cerevisiae [4] came out at 0 nM/min; with Saccharomyces cerevisiae [5] it was 11.2 nM/min; in the test on Saccharomyces cerevisiae [8] it was 0.2 nM/min.

The molecule `CCN(C(=O)NC(C)(C)C)S(=O)(=O)c1ccc(Cl)cc1` gave an inhibition in test [1] of 97.3%. The molecule also gave an ALDH activity (NADH formation rate) in test [2] of 2.7 nM/min.

Turning to `CCCNC(=O)N(CCC)S(=O)(=O)c1ccc(Cl)cc1`, the inhibition in [1] turned out to be 91.1%. For the same molecule, the ALDH activity (NADH formation rate) in test [2] worked out at 1.3 nM/min.

The molecule `CCCNC(=O)NS(=O)(=O)c1ccc(Cl)cc1` displayed an AIDH activity in test [9] of 28.3 nM/min. Also, the AlDH activity in [10] was 73.8 nmol/min/mg. Also, the inhibition in test [11] and in [12] was 0% throughout.

The molecule `CCCNC(=O)N(CC)S(=O)(=O)c1ccc(Cl)cc1` had an inhibition in test [1] of 98.6%. In [2], this molecule yielded an ALDH activity (NADH formation rate) of 1.4 nM/min.

Consider `CCCN=C=O`, for which the AIDH activity in the test with Saccharomyces cerevisiae [4] came to 0 nM/min. Also, the inhibition in the test with Saccharomyces cerevisiae [6] is 8.8%; with Saccharomyces cerevisiae [7] it was 100% and 98.5%.

In test [1], `CCCCN(C(=O)NCCC)S(=O)(=O)c1ccc(Cl)cc1` registered an inhibition of 100%. The molecule further gave an ALDH activity (NADH formation rate) in test [2] of 0 nM/min.

`CCCNC(=O)N(C(C)C)S(=O)(=O)c1ccc(Cl)cc1`: the inhibition in [1] worked out at 100%. For the same molecule, the ALDH activity (NADH formation rate) in test [2] amounted to 0 nM/min.

For the molecule `O=C=NC1CCCCC1`, the inhibition in the test on Saccharomyces cerevisiae [3] worked out at 100%; in the test with Saccharomyces cerevisiae [6] it was 12.1%; in the test on Saccharomyces cerevisiae [7], 96.5%. In addition, the AIDH activity amounted to 0 nM/min with Saccharomyces cerevisiae [4], 12.4 nM/min in the test on Saccharomyces cerevisiae [5] and 0.5 nM/min in the test on Saccharomyces cerevisiae [8].

For the molecule `CCCOC(=O)N(CC)S(=O)(=O)c1ccc(Cl)cc1`, the inhibition in test [1] is 1.4%. Besides, in test [2], the ALDH activity (NADH formation rate) amounted to 14.6 nM/min.

The molecule `CCCN(C)C(=O)NS(=O)(=O)c1ccc(Cl)cc1` gave an inhibition in [1] of 0%. In addition, in test [2], the ALDH activity (NADH formation rate) was 15 nM/min.

With `CCCNC(=O)N(C)S(=O)(=O)c1ccc(Cl)cc1`, the AIDH activity was determined as 13.4 nM/min in test [9] and 19 nM/min in test [10]. Further, the figures for the inhibition in [11], in test [12] and in test [1] were 48.9%, 73.7% and 99.6%, respectively. In test [2], the ALDH activity (NADH formation rate) turned out to be 0.6 nM/min.

For `CCCNC(=O)N(CC(C)(C)C)S(=O)(=O)c1ccc(Cl)cc1`, the inhibition in [1] was found to be 100%. In addition, in [2], the ALDH activity (NADH formation rate) stood at 0 nM/min.

Turning to `CCCNC(=O)N(CC(C)C)S(=O)(=O)c1ccc(Cl)cc1`, the inhibition in [1] worked out at 100%. In test [2], this molecule had an ALDH activity (NADH formation rate) of 0 nM/min.
